High-throughput results from PubChem BioAssay.
Ecoli rRNA inh: inhibits bacterial ribosomal RNA function over humanized ribosomes | E. coli WT GFP vs humanized-ribosome RFP mutants, fluorescence, 24 h; active compounds read low; DMSO median 0, no signal -100 | GFP signal change (wild-type ribosome), % (no concentration beside the values) | 350,000 compounds, 1.6% hits;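 active means significant combined selectivity score with lowered wild-type GFP, culture density cut under 30%, mutant RFP and density less affected; inactive means any of these conditions unmet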
PvdQ acylase: P. aeruginosa PvdQ acylase inhibition; AID 488965; inhibition, % at 10 µM; 340,000 compounds, 0.063% hits; purified PvdQ acylase, fluorescence plate reader; in the data active means inhibition above about 30%, passing the limit was not always enough; inconclusive means no clear call, values can overlap the other calls;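 further: 0% = vehicle neutral wells and 100% = reference inhibitor wells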
PDI turbidity: inhibitors of human protein disulfide isomerase; inhibition, % at 10 µM; PDI insulin aggregation turbidity, A650, 90 min; P07237; 350,000 compounds, 0.052% hits;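 active means mean inhibition across replicates of 30% or more, whatever share of single replicates reach that level; inconclusive means mean inhibition below 30% while every single replicate reaches 30%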
Target sequence (P07237 whole entry, looked up): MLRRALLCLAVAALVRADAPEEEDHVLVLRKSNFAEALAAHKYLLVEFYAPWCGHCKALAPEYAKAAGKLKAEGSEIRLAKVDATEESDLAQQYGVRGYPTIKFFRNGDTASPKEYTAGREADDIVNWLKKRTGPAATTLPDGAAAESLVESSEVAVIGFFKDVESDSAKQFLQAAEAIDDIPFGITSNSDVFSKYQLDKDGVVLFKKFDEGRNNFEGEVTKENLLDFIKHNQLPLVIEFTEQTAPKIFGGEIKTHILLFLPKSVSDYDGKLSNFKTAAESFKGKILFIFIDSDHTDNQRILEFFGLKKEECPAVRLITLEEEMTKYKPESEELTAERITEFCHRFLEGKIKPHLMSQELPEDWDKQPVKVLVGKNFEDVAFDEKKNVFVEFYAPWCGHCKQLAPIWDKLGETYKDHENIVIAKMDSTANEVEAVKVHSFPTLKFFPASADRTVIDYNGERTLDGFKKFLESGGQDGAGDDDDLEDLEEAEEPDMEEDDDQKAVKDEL
ERp5 inh: blocks human ERp5 reductase activity on insulin. ERp5 insulin aggregation, absorbance 650 nm, 90 min. inhibition, % at 9.99 µM. 350,000 compounds, 0.05% hits;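 active means mean replicate inhibition above about 25%, with every replicate also reaching it, limit read from the data, passing the limit was not always enough; inconclusive means only one of those two criteria met; inactive means neither criterion met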
FN deposit inh: fibronectin deposition inhibition | AH1F fibroblasts, Alexa488-fibronectin deposition fluorescence, overnight | 350,000 compounds, 0.086% hits | inhibition, % at 12.6 µM;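 active means mean inhibition across replicates of 30% or more, regardless of how many single replicates reach that level; inconclusive means mean under 30% yet at least half of replicates reach 30%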;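 further: positive control wells lacked labelled fibronectin entirely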
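Measured by – fluorescence 485/525 nm · System – AH1F fibroblast monolayer, labelled fibronectin deposition · Amount – 10000 cells per well · Buffer or medium – serum-reduced DMEM (2% serum) · Doses – single dose, pinned · Also added – fluorescent fibronectin at 24 nM final · Schedule – 1 h cell attachment, overnight exposure to compound and label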
Env fusion inh: inhibitors of HIV Env-mediated cell fusion | HeLa-JRFL Env/CEM21 cell fusion, luciferase | inhibition, % at 12.3 µM | 360,000 compounds, 1.1% hits | AID 651610;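 active means mean replicate inhibition score of at least 50 and every replicate individually at or above 50; inconclusive means only one of the two criteria met; inactive means mean below 50 and not all replicates reaching 50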;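 further: 0% = plate neutral controls and 100% = maraviroc near 300 nM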
Numbers without * were called inactive; ? = inconclusive; / = not tested or not shown; [ ] = dose if it differs, or a comment. Only some compounds are listed: those with a hit (about 2.2% of all), similar ones and a draw of the others.

SMILES	Ecoli rRNA inh	PvdQ acylase	PDI turbidity	ERp5 inh	FN deposit inh	Env fusion inh
COc1cc(-c2cc(OC)c(O)c(OC)c2)cc(OC)c1O	46.1	1.7	-5.0	-3.4	-3.7	78.4*
O=C(C[C@H]1CC[C@H]2NC[C@H](O)COC[C@@H]2O1)NCCN1CCCC1	1.3	/	/	3.0	5.4	/
O=C(C1CCCN(S(=O)(=O)c2cccc3nonc23)C1)N1CCN(c2ccccc2)CC1 (stereo unspecified)	-29.4*	3.0	7.0	3.6	/	/
COc1cc2c(cc1OC)CN(C(=O)c1cc(S(=O)(=O)N3CCOCC3)ccc1Cl)CC2	/	-0.3	9.9	/	3.4	9.0
Cc1nn(C)cc1NC(=O)C[C@@H]1CC[C@@H]2[C@@H](COc3ccc(NC(=O)NC(C)C)cc3C(=O)N2C)O1	3.3	/	/	-2.5	-7.9	22.0[16.7 µM]
COc1ccccc1NC(=O)COc1ccc2ccccc2c1	-31.4*	-9.2	-5.1	5.2	/	-13.0
C[C@H]1CN([C@@H](C)CO)S(=O)(=O)c2ccc(C#CC3CC3)cc2O[C@@H]1CN(C)Cc1cncnc1	-6.8	/	/	/	/	12.3[16.7 µM]
Cc1ccc2nc(NC(=O)CCCC(=O)O)sc2c1	13.2	6.0	-2.7	-0.5	-0.6	68.6*
Cc1noc(C)c1S(=O)(=O)N(C)C[C@@H]1OCCCC[C@@H](C)Oc2ccc(NC(=O)C3CCCCC3)cc2C(=O)N([C@@H](C)CO)C[C@H]1C	-3.5	/	/	-13.5	/	-117.4[16.7 µM]
O=C(CCN1CCCCC1)N[C@@H]1CC[C@H](CCNS(=O)(=O)c2ccc(F)cc2)O[C@H]1CO	1.4	/	/	-8.1	/	1.2[16.7 µM]
COc1cc2cc(CCO)oc(=O)c2cc1OC	-8.5	7.0	2.5	-2.7	4.4	65.4*
COc1ccccc1C(=O)Nc1ccc2ccccc2c1	-32.7*	-0.5	8.1	1.1	2.9	-409.6
Clc1nccc(N2CCN(c3ccccc3Cl)CC2)n1	-25.4*	/	10.5	-7.6	2.5	2.8
C/C(=N\NC(=S)NC1CCCCC1)c1cccs1	-25.6*	-24.4	-2.3	5.3	-4.8	1.2
CCNC(=O)[C@@H]1[C@@H](CO)[C@@H]2Cn3c(ccc(-c4ccncc4)c3=O)[C@@H]2N1Cc1ccccc1	2.5	/	/	-0.5	/	/
COCC#Cc1ccc2c(c1)O[C@@H](CN(C)Cc1ccccc1)[C@@H](C)CN([C@H](C)CO)S2(=O)=O	-9.7	/	/	1.6	/	-5.9[16.7 µM]
Cc1ccc2cc(CN(Cc3cccs3)Cc3nnnn3CC3CCCO3)c(=O)[nH]c2c1 (stereo unspecified)	-28.9*	-17.5	9.1	-2.9	/	/
CCOc1ccc(NC(=O)/C(C#N)=C/c2cn(CC(=O)O)c3ccccc23)cc1	-25.7*	-6.7	-6.1	4.5	5.5	13.7
Cc1ccc(CCSc2ccc(F)cc2)cn1	-21.7*	/	4.6	1.4	9.1	-8.2
O=C(COc1ccccc1/C=C\c1[nH]c(=O)[nH]c(=O)c1[N+](=O)[O-])Nc1ccccc1	-31.1*	5.5	15.2	-7.9	/	20.0
COc1ccc2nc(SCC(=O)Nc3ccccc3OC)[nH]c2c1	-24.1*	-8.0	5.7	1.5	0.8	15.3
C[C@@H]1CN([C@H](C)CO)S(=O)(=O)c2ccc(C3=CCCCC3)cc2O[C@H]1CN(C)Cc1ccccc1F	9.3	/	/	-2.5	/	30.6[16.7 µM]
c1ccc(-c2csc(-c3cccnc3)n2)cc1	-21.1	1.6	-2.6	-3.0	-0.4	-14.0
CC1CCCCN1c1ncnc2ccccc12 (stereo unspecified)	/	13.7	-0.6	/	/	/
NC(=O)c1sc2nc(-c3ccccc3)c3c(c2c1N)CCCC3	-12.8	-3.1	1.2	-1.1	-16.4	17.4
SMILES	Ecoli rRNA inh	PvdQ acylase	PDI turbidity	ERp5 inh	FN deposit inh	Env fusion inh
Cc1ccc(C(=O)N2CCN(c3ccc(NC(=O)c4ccc5c(c4)OCCO5)cc3)CC2)cc1	3.1	-3.2	-4.3	8.2	-4.9	64.8*
CCN(CC(=O)Nc1cccc(OC)c1)CC(=O)Nc1ccc(Br)c(C)c1	-54.0*	-16.5	5.0	-1.2	5.5	30.3
Cc1noc(C)c1S(=O)(=O)Nc1ccc2c(c1)C(=O)N([C@H](C)CO)C[C@@H](C)[C@@H](CN(C)C(=O)NC1CCCCC1)OCCCC[C@H](C)O2	-1.6	/	/	0.8	/	-17.9[16.7 µM]
O=C(c1cccnc1)n1nc(NCc2ccccc2)nc1NCc1ccccc1	-35.2*	-2.4	9.5	-0.2	4.0	21.7
Cc1ccc2oc(-c3cccc(N)c3)nc2c1	-22.6*	-6.3	-3.9	-0.2	-6.7	-127.7
COc1ccccc1NC(=O)C/C(N)=N/OCC(=O)Nc1cccc(Cl)c1	/	-15.0	0.1	-0.5	3.3	0.6
Cc1nc2ccccc2c(=O)n1NC(=O)COc1ccccc1	10.5	-3.0	-0.6	0.1	/	/
COc1ccc(OC)c(-c2csc(NC(=O)Cc3ccc(OC)c(OC)c3)n2)c1	-10.4	-2.4	2.1	0.3	13.2	-5.0
CCOC(=O)c1cnc2ccc(OCC)cc2c1NCc1ccccc1OC	/	-8.2	0.2	/	/	94.5*
O=C(NC1=NCCS1)c1sc2ccccc2c1Cl	-30.6*	-13.7	-2.5	-1.1	/	/
Clc1ccc(-c2noc(CSc3nnc(-c4ccncc4)n3-c3ccccc3)n2)cc1	/	0.7	4.5	/	/	93.6*
O=C(C[C@@H]1CC[C@@H]2[C@H](COC[C@H](O)CN2C(=O)Nc2ccccc2)O1)NC1Cc2ccccc2C1	4.4	/	/	-1.2	-3.7	/
Cc1cccc(C)c1NC(=O)C1c2ccccc2OCC(=O)N1Cc1ccc2c(c1)OCO2 (stereo unspecified)	-22.5*	/	/	2.1	5.3	-13.7
CO[C@@H]1CN(C)C(=O)c2ccc(NS(=O)(=O)CC(F)(F)F)cc2OC[C@@H](C)N(C(=O)c2ccc3c(c2)OCO3)C[C@@H]1C	1.8	/	/	/	-2.2	64.5*[16.7 µM]
COCC(=O)Nc1ccc2c(c1)C(=O)N(C)C[C@@H](OC)[C@H](C)CN(C(C)=O)[C@H](C)CO2	2.9	/	/	1.2	2.7	85.3*[16.7 µM]
N#C[C@H]1[C@H](c2ccc(C3=CCCC3)cc2)[C@H](CO)N1C(=O)NC1CCCC1	30.7	/	/	-2.9	3.2	?
Cc1cc(NC(=O)c2c(-c3ccccc3Cl)noc2C)no1	10.4	-6.2	1.2	3.9	/	/
CCCCCCCCN1C(=O)[C@H](CC(=O)NCc2cccc3ccccc23)C[C@@]2(C(=O)OCC)CCCC=C12	7.8	/	/	1.4	1.2	75.8*
O=C(c1ccccn1)N1CC2(C1)[C@H](c1ccccc1)[C@@H](CO)N2Cc1cccnc1	4.8	/	/	9.7	/	/
CCOC(=O)[C@]12CCC=C1N(Cc1ccc3c(c1)OCO3)C(=O)[C@H](CC(=O)NCC13CC4CC(CC(C4)C1)C3)C2	8.7	/	/	-2.4	/	77.3*
CNc1ccc2ncc(-c3ccc(OC)c(OC)c3)n2n1	-6.5	/	9.5	10.3	17.1	58.3*
CCCN1C[C@@H](C)[C@@H](OC)CN(C)C(=O)c2cc(NC(=O)Nc3c(C)noc3C)ccc2OC[C@@H]1C	-2.9	/	/	1.7	-4.0	/
Cc1ccc(C(=O)c2ccc([N+](=O)[O-])cc2)cc1	/	2.6	-8.8	/	/	/
CN(C)c1nc(OCCOC(=O)Nc2ccc(Cl)cc2Cl)nc(N(C)C)n1	-0.4	2.2	14.7	-2.8	/	/
